# TAAR1 antag = human TAAR1 antagonists, primary screen, Fluo-8 calcium fluorescence, CHO RD-HGA16 cells; Trace amine-associated receptor 1 (Homo sapiens), Q96RJ0; antagonist; inhibition, % at 3 µM; 360,000 tested, 1.5% active; AID 624466, 2012;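 active = inhibition above a per-plate cutoff, the mean inhibition of test compounds on that plate plus 3 SD, cut at about 49% in these data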;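 also: 0% = DMSO plus EC80 beta-PEA response and 100% = DMSO alone without agonist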
#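 Test system: CHO RD-HGA16 cells bearing hTAAR1 | Reagent: β-PEA, EC80 | Compound dosing: 3 µM, single point | Schedule: Dye loading 75 min at 37 °C, then 30 min room temperature | Signal: Calcium fluorescence with Fluo-8 | Evaluation: Percent inhibition of PEA-evoked calcium signal, max/basal emission ratio | Control set: DMSO-only wells and EC80 β-PEA-stimulated wells | Repeats: Singlicate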
# CHRM1 PAM = human M1 muscarinic receptor positive allosteric modulators, primary screen, CHO-K1 cells, Fluo-8 calcium fluorescence, 1536-well. activation, % at 3 µM. AID 588819, 2011. CHO-K1 hM1, ACh EC20; 0% = ACh EC20, 100% = maximal ACh. 360,000 tested, 0.088% active; in the data active = activation above about 19%, passing the limit was not always enough
# Target sequence (P11229 whole entry, looked up): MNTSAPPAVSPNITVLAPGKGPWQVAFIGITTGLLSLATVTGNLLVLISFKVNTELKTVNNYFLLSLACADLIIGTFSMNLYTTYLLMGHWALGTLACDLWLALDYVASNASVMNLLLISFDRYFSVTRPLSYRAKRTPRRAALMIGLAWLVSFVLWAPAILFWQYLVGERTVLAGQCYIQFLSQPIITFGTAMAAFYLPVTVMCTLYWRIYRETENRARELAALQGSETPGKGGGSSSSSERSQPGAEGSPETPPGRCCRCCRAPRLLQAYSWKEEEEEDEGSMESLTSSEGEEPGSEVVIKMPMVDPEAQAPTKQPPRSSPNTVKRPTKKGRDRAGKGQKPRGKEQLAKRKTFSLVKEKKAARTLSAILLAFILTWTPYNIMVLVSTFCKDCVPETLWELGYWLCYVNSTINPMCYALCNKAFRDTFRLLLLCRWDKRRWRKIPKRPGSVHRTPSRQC
# M1 antag = human M1 muscarinic receptor antagonists, primary screen, CHO-K1 cells, Fluo-8 calcium fluorescence, 1536-well | CHO-K1 hM1, ACh EC80 antagonist | 360,000 tested, 1.3% active | Muscarinic acetylcholine receptor M1 (Homo sapiens), P11229 | inhibition, % at 3 µM;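 active = percent inhibition above its own plate's cutoff, namely the mean of that plate's compound wells plus 3 SD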;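 also: peak over basal fluorescence ratio during 140 s after agonist addition; 0% = ACh EC80 plus DMSO and 100% = DMSO alone without agonist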
# CHRM1 agonist = human M1 muscarinic receptor agonists, primary screen, Fluo-8 calcium fluorescence, CHO-K1 cells, HTS. CHO-K1 hM1, agonist mode; 0% DMSO, 100% acetylcholine EC100. AID 588814, 2011. activation, % at 3 µM. 360,000 tested, 0.33% active;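 active = activation above the run's mean compound activation plus 3 SD, cut at about 16% in these data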;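 also: peak over basal fluorescence ratio within a 140 s kinetic read after compound addition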
# TAAR1 ag = human TAAR1 agonists, primary screen, Fluo-8 calcium fluorescence, CHO RD-HGA16 cells | vehicle wells 0%, saturating PEA agonist 100% | AID 624467, 2012 | activation, % at 3 µM | Trace amine-associated receptor 1 (Homo sapiens), Q96RJ0 | 360,000 tested, 0.99% active;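 active = activation above the mean activation of all test compounds in the run plus 3 SD, cut at about 38% in these data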
#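 Repeats: no replicates (n 1) | Material: CHO-derived RD-HGA16 cells with stable Gα16 and human TAAR1 | Technique: Kinetic Fluo-8 calcium fluorescence | Schedule: 17-24 h seeding, 75 min 37 °C dye, 30 min RT | Evaluation: % activation from peak over basal fluorescence ratio, DMSO-to-PEA scaled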
# Starred values were filed as active, the others as inactive; x = no result given. The list is not random: actives were taken first. Their share in the collection is about 3.4%.
SMILES,TAAR1 antag,CHRM1 PAM,M1 antag,CHRM1 agonist,TAAR1 ag
CCOC(=O)N1CCC(N2CCCC(CO)(Cc3cccc(Cl)c3)C2)CC1 (stereo unspecified),2,-15,39*,0,1
COc1cccc(C(CC2=CCCCC2)NC(=O)C(F)(F)F)c1 (stereo unspecified),2,x,x,x,2
CC(C)(C)[C@H]1COC(=O)[C@@H](Cc2ccc(F)cc2)C/C=C\C[C@@H](CC(=O)N[C@H](CO)Cc2ccccc2)C(=O)N1,27,4,-5,-5,29
Cc1ccc(-c2nc3ccccc3n2C(C)C(=O)NC(C)(C)C)cc1 (stereo unspecified),-6,x,x,x,2
COC(=O)c1cc2c(c3c4cc(F)ccc4n(S(=O)(=O)c4cccc(C)c4)c13)C(=O)N(Cc1ccc(N(C)C)cc1)C2,-9,x,x,x,-1
NC(Cc1ccc(O)cc1)C(=O)NN=Cc1ccccc1Cl (stereo unspecified),-12,x,x,x,2
COc1cc(OC)cc(C(=O)NCC(=O)NC(C)c2ccccc2)c1 (stereo unspecified),5,6,75*,1,4
O=C(NNC(=O)c1ccccc1O)c1ccc(Cl)c(S(=O)(=O)N2CCc3ccccc32)c1,44,-5,38*,2,7
Cc1cccc(NS(=O)(=O)c2ccc(C(=O)NCC(c3ccccc3)N(C)C)cc2)c1C (stereo unspecified),28,-19,27*,4,43*
NCCCC(=O)N1c2ccccc2Sc2ccc(Cl)cc21,-5,-28,100*,-9,3
O=c1[nH]c2ccccc2nc1/C=C(\O)c1cccs1,9,-7,4,18*,28
O=C(N/N=C/c1cn(-c2cccs2)nc1-c1ccccc1)c1ccccc1Br,14,2,3,-8,2
O=[N+]([O-])c1ccccc1CCO,-27,x,x,x,8
CCCCCc1c(-c2ccc(OC)cc2)ncn1CCc1ccccc1OC,61*,x,x,x,14
O=C(NCc1ccccc1)C(=O)Nc1nc(C23CC4CC(CC(C4)C2)C3)cs1,-7,5,5,0,5
CC(C)(C)OC(=O)NCCCCCNC(=O)c1[nH]cnc1C(=O)N[C@@H](CCCCNC(=O)OC(C)(C)C)C(=O)OC(C)(C)C,x,-22,30*,-6,x
CC(NC(=O)c1ccco1)C(c1cccs1)N1CCN(c2ccc(F)cc2)CC1 (stereo unspecified),9,-18,51*,-9,13
COC(=O)c1c(C)oc2ccc(N(C(=O)c3ccncc3)S(=O)(=O)c3ccccc3)cc12,-13,-6,-2,-1,3
CCC1CCCCN1CCNC(=O)C1CCN(S(=O)(=O)c2cccc3nsnc23)CC1 (stereo unspecified),-9,-21,52*,-6,0
O=C(O)C1=CC[C@@H](c2ccc(Cl)cc2)N(S(=O)(=O)c2ccc(Cl)cc2)[C@H]1c1ccc(Br)cc1,52*,4,-5,-6,0
O=C1CCC(c2ccccc2)c2ccccc21 (stereo unspecified),-7,7,-13,-6,-2
COc1ccc(COc2ccccc2C(=O)NCc2ccccc2)cc1F,71*,-17,27,1,10
COc1ccc(NC(=O)N(C)C[C@H]2OCCCC[C@H](C)Oc3ccc(NC(=O)Nc4cccc5ccccc45)cc3C(=O)N([C@@H](C)CO)C[C@H]2C)cc1,-3,x,x,x,4
CN(C)CC/C=C1/c2ccccc2Sc2c(O)cc(Cl)cc21,21,-31,97*,-10,3
Cc1cc2nc(-c3ccc(C#N)cc3)c(Cc3ccsc3)n2c(C)c1Br,-11,x,x,x,-1
COc1ccc(Br)cc1CN(C)C(=O)CNC(=O)c1ccc2ccccc2c1,38,-16,29*,-4,6
COC(=O)[C@]12C[C@H](CC(=O)NCc3ccc(OC)c(OC)c3)C(=O)N(CCc3ccc(OC)c(OC)c3)C1=C[C@H](C(C)(C)C)O[C@@H]2C,13,x,x,x,2
CC1(C(=O)NS(=O)(=O)c2ccc3c(c2)CCO3)CCN1C(=O)Cc1ccc(-c2ccccc2)cc1 (stereo unspecified),-37,7,-11,-2,8
CCCc1ccc(C(C)NC(=S)NCc2ccc(F)cc2)cc1 (stereo unspecified),70*,-17,44*,7,58*
O=C(N[C@H](C(=O)N1CCC[C@H]1C(=O)NC1CCCC1)C1CCCCC1)C1CC1,-3,x,x,x,2
